Measurements taken from paper PMC7003538 (Biochemistry, 2019).

Columns and labels:
Experiment in all cases: UV-Vis spectral titration
Type in all cases: binding
[1] = target: CYP3A4 (Homo sapiens, UniProt P08684, F213A/S18F)
Outline: (§1)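 Human CYP3A4 (NF-14 construct, C-terminal pentahistidine tag, pCWori+ vector), wild type or F213 mutant, was incorporated into POPC Nanodiscs. The enzyme at 1-2 µM was titrated at 37 °C with test compound added in methanol (final methanol <1.5%), and UV-Vis spectra were read for the heme high-spin shift. Mixed titrations kept a fixed 1:12 steroid:second-substrate molar ratio.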

[2] = target: CYP3A4 (Homo sapiens, UniProt P08684, F213Y/S18F)
Outline: as §1

[3] = target: CYP3A4 (Homo sapiens, UniProt P08684, S18F)
Outline: as §1

[4] = target: CYP3A4 (Homo sapiens, UniProt P08684, F213S/S18F)
Outline: as §1

Sequence of CYP3A4 (Homo sapiens, UniProt P08684, F213A/S18F) (P08684 13-503 S18F/F213A limits assumed): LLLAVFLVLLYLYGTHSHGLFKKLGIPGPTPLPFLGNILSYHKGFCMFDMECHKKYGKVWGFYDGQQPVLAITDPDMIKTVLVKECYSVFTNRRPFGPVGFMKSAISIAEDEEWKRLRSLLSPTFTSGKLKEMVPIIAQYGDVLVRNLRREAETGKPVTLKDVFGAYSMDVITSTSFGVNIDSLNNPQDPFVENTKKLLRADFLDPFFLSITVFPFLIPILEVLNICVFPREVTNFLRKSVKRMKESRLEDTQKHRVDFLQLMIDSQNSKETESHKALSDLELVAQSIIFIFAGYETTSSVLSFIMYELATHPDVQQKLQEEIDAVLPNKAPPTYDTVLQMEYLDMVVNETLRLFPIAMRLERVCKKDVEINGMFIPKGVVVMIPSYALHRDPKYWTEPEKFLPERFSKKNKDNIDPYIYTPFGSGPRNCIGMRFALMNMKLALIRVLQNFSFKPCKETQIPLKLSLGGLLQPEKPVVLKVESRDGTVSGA
Sequence of CYP3A4 (Homo sapiens, UniProt P08684, F213Y/S18F) (P08684 13-503 S18F/F213Y limits assumed): as the sequence (P08684 13-503 S18F/F213A limits assumed) above, with A201Y counted along it
Sequence of CYP3A4 (Homo sapiens, UniProt P08684, F213S/S18F) (P08684 13-503 S18F/F213S limits assumed): as the sequence (P08684 13-503 S18F/F213A limits assumed) above, with A201S counted along it
Sequence of CYP3A4 (Homo sapiens, UniProt P08684, S18F) (P08684 13-503 S18F limits assumed): as the sequence (P08684 13-503 S18F/F213A limits assumed) above, with A201F counted along it

With `CC(=O)[C@H]1CC[C@H]2[C@@H]3CCC4=CC(=O)CC[C@]4(C)[C@H]3CC[C@]12C` [progesterone] the Kd [1] was 24.3 µM, the Kd [2] was 21.8 µM and the Kd [3] was 31 µM. The Kd [4] was 24.2 µM.
